Data published in paper PMC5318329 (Drugs in R&D, 2016).

Legend:
IL-6 = details: cited from earlier work
[1] = format: in vivo, human
Outline: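 Non-head-injury trauma patients randomised within 24–26 h of injury; daily IV infusion over 4 h or 24 h for 3 days. Plasma sampled pre-dose and serially after the first and third doses. Protein precipitation, then HPLC–MS/MS (LLOQ 0.1 ng/mL, ULOQ 100 ng/mL); NQ set missing, outliers excluded. NONMEM mixed-effects three-compartment model with first-order elimination; BMI power covariate centred at 27.4 kg/m2.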

C-reactive protein (CRP) = details: later time points (e.g. 72 h post dose), all dilmapimod dose levels; cited from earlier work
[2] = format: in vivo, human; details: intravenous infusion up to 10 mg, 3 consecutive days
[3] = final three-compartment population PK model, IV infusion
[4] = power model, covariate centred to population mean 27.4 kg/m^2

Terminal half-life ([1]; calculated based on typical value of CL, Vc, V2, V3, Q1 and Q2): 16 h | Q1 (inter-compartmental clearance), typical value [1, 3]: 28.2 L/h | Q2 (inter-compartmental clearance), typical value [1, 3]: 5.7 L/h | V2 (volume of distribution of peripheral compartment), typical value [1, 3]: 35.9 L | V3 (volume of distribution of peripheral compartment), typical value [1, 3]: 115.6 L | Vc (volume of distribution of the central compartment), typical value [1, 3]: 8.1 L | Clearance lower than in typical patient ([1]; patients with BMI of 23 kg/m^2 (mean - SD) vs typical patient (27.4 kg/m^2)): about 21% | Clearance higher than in typical patient ([1]; patients with BMI of 32 kg/m^2 (mean + SD) vs typical patient (27.4 kg/m^2)): ~23% | BMI covariate on CL (power model exponent) [1, 4]: 1.36 | BMI covariate on Q2 (power model exponent) [1, 4]: 2.42 | Vss (steady-state volume of distribution) = Vc + V2 + V3 ([1]; sum of Vc, V2 and V3 of the final population PK model): 160 L
SMILES: Cc1cc(F)ccc1-c1nc(NC(CO)CO)nc2c1ccc(=O)n2-c1c(F)cccc1F [Dilmapimod]
IL-6 levels relative to placebo (exploratory analyses) (IL-6; 24 h post dose, all dilmapimod dose levels): trend of lower levels of IL-6 | Ratios of IL-6 relative to placebo (IL-6; continuous infusion of 10 mg/24 h, up to 72 h post dose): below 1 | Overall effect of dilmapimod on IL-6 levels in PK/PD modelling (IL-6; similar PK/PD modelling approach on IL-6 data): not revealed | Dose proportionality of plasma concentration ([1]; IV infusion 3, 7.5 mg over 4 h, 7.5, 10 mg over 24 h): increased approximately proportionally to the increase in dose | CRP levels relative to placebo (exploratory analyses) (C-reactive protein (CRP)): trend of lower levels of CRP | Tolerability [2]: generally well tolerated
